GASC1 inh = blocks human GASC-1 (KDM4C) demethylase activity; Q9H3R0; GST-KDM4C 2-372, H3K9me3 peptide, LANCE TR-FRET; inhibition, % at 12.5 µM; 0.15% of 96,000 active;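 active means mean replicate inhibition above about 25%, with at least 55% of replicates also reaching it, limit read from the data, passing the limit was not always enough; inconclusive means only one of those two conditions met; inactive means neither condition met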
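System: N-terminal GST-fused human GASC-1 (KDM4C) fragment, residues 2-372 / Amount: 10 nM GST-KDM4C in enzyme reaction / Also added: H3K9me3 peptide with Fe(II)/2OG / Times: 30 min demethylation and 1 h detection at room temperature / Signal: LANCE TR-FRET / Read-out basis: Fall in 671/618 emission ratio as inhibition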
Pf Dd2 inh = inhibitors of Plasmodium falciparum Dd2 growth. P. falciparum Dd2 growth, SYBR Green, 72 h; stronger effect = lower value. activity change, % at 10 µM. 2.3% of 94,000 active; in the data active means activity change below about -80%; inconclusive means no clear call, values can overlap the other calls
T cruzi growth-1 = inhibitors of T. cruzi proliferation | T. cruzi beta-gal in NIH3T3, GalScreen luminescence, 90 h | inhibition, % at 8.34 µM | 5.9% of 77,000 active | AID 624255;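 active means mean inhibition above about 93%, with at least 55% of replicates each passing it, limit read from the data, passing the limit was not always enough; inconclusive means only one of those two conditions holds; inactive means neither condition holds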
IDH1 R132H inh = inhibitors of human IDH1 R132H; O75874; IDH1 R132H reductase, diaphorase/resazurin fluorescence, 60 min; inhibition, % at 10 µM; 0.18% of 70,000 active; in the data active means inhibition above about 34%; inconclusive means no clear call, values can overlap the other calls; inactive means below about 11%;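 further: 0% = DMSO and 100% = no enzyme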
Target sequence (O75874 whole entry R132H): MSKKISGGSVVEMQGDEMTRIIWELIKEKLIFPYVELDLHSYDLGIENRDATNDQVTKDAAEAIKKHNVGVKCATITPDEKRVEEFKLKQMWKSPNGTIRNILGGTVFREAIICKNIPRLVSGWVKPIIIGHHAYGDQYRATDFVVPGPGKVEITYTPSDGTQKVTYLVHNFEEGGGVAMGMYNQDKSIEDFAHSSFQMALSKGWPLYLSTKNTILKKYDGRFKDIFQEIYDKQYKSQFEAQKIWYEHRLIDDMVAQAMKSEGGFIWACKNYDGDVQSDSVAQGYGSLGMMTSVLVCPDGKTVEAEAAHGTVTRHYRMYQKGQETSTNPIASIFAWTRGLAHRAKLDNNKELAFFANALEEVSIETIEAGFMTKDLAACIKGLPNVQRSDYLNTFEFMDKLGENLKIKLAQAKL
T cruzi growth-2 = inhibitors of T. cruzi proliferation; inhibition, % at 8.35 µM; shares compounds with T cruzi growth-1; T. cruzi beta-gal in NIH3T3, GalScreen luminescence, 90 h; AID 651739; 72% of 5,600 active;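 active means mean replicate inhibition above about 95% and at least 55% of replicates individually reaching it, limit read from the data; inconclusive means only one of the two criteria is met; inactive means neither criterion is met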
T cruzi growth-3 = inhibitors of T. cruzi proliferation; AID 651740; shares compounds with T cruzi growth-1; 21% of 5,600 active; inhibition, % at 2.09 µM; T. cruzi beta-gal in NIH3T3, GalScreen luminescence, 90 h;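 active means mean inhibition above about 95%, with at least 55% of replicates also reaching it, limit read from the data; inconclusive means meets just one of the two conditions; inactive means meets neither condition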;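 further: plate controls were neutral control median for no effect and positive control median for full effect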
NIH3T3 tox = NIH/3T3 (mouse) viability loss | NIH/3T3 viability, CellTiter-Glo ATP luminescence, 90 h | 14% of 5,600 active | shares compounds with T cruzi growth-1 | cytotoxicity (signal decrease), % at 8.35 µM;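 active means mean signal decrease across replicates above about 35% based on untreated-well scatter, with enough replicates individually passing, limit read from the data; inconclusive means no rule stated though some were filed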;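 further: 0% = median of neutral control wells and 100% = median of positive control wells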
3T3 cytotox 2 = kills mouse NIH/3T3 fibroblasts; shares compounds with T cruzi growth-1; AID 651744; 56% of 5,600 active; inhibition, % at 24.9 µM; NIH/3T3 viability, CellTiter-Glo ATP luminescence, 90 h;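 active means mean loss of cell viability signal at or above a set limit, and enough replicates individually reaching it; inconclusive means meets only the mean limit or only the replicate share; inactive means meets neither condition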;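 further: 0% = median of neutral control wells and 100% = median of positive control wells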
* hit, by the source's call; u = inconclusive; x = not tested or not shown. The list is not random: actives were taken first. Their share in the collection is about 5.9%.

SMILES	GASC1 inh	Pf Dd2 inh	T cruzi growth-1	IDH1 R132H inh	T cruzi growth-2	T cruzi growth-3	NIH3T3 tox	3T3 cytotox 2
COc1ccc(NC(=O)CSc2nc(C)cc(=O)[nH]2)c(OC)c1	x	x	x	-0.3	x	x	x	x
CN(C)CC#Cc1ccc([C@@H]2[C@@H](CO)N3CCCCN(S(=O)(=O)c4ccccc4F)C[C@H]23)cc1	2.4	-4.5	111.0*	x	97.9*	23.7	1.2	84.6*
C[C@@H]1CN([C@H](C)CO)C(=O)c2cc(NC(=O)Nc3cccc4ccccc34)ccc2O[C@@H](C)CCCCO[C@H]1CN(C)C(=O)C1CCCCC1	-1.7	-65.6	u	x	104.1*	105.6*	15.4	23.6
CCCC#Cc1ccc2c(c1)O[C@@H](CN(C)S(=O)(=O)c1cccc(F)c1)[C@@H](C)CN([C@@H](C)CO)S2(=O)=O	-1.9	-55.1	121.5*	0.4	104.9*	102.4*	19.6	83.8*
Cc1cc(Cl)ccc1NC(=O)Cn1cnc2sc(C)c(-c3ccc(F)cc3)c2c1=O	x	x	x	-0.4	x	x	x	x
COc1ccc(S(=O)(=O)Nc2ccc3c(c2)C(=O)N([C@H](C)CO)C[C@@H](C)[C@H](CN(C)Cc2ccc(Cl)c(Cl)c2)O3)cc1	-0.3	0.6	119.6*	x	102.2*	21.9	9.2	104.2*
COc1cccc(CN2CCCCN3[C@@H](CO)[C@@H](c4ccc(C#Cc5cccnc5)cc4)[C@@H]3C2)c1	-0.2	-73.2	118.5*	x	104.1*	u	27.1	104.3*
C[C@@H]1CCCCO[C@@H](CN(C)C(=O)Nc2ccc3c(c2)OCO3)[C@H](C)CN([C@H](C)CO)C(=O)c2cc(NS(=O)(=O)c3ccc(Cl)cc3)ccc2O1	-0.5	-28.8	u	x	101.4*	62.3	-17.9	6.0
C[C@H]1CN([C@@H](C)CO)C(=O)c2cc(C#Cc3ccccc3F)cnc2O[C@@H]1CN(C)C(=O)c1ccc2c(c1)OCO2	0.9	-82.3*	124.8*	x	110.3*	42.2	33.0	36.7*
COc1ccc(S(=O)(=O)Nc2ccc3c(c2)C(=O)N([C@H](C)CO)C[C@@H](C)[C@@H](CN(C)S(=O)(=O)c2ccc(OC)cc2)OCCCC[C@H](C)O3)cc1	0.3	-61.2	52.1	0.8	x	x	x	x
C[C@@H]1CN([C@@H](C)CO)C(=O)c2c(c3ccccc3n2C)-c2ccccc2CO[C@H]1CN(C)Cc1ccc(Oc2ccccc2)cc1	-6.5	-77.9	x	x	x	x	x	x
O=C(CCS(=O)(=O)c1nc(-c2ccccc2)cc(C(F)(F)F)n1)Nc1ccc(Cl)cc1Cl	x	x	x	0.4	x	x	x	x
O=C(C[C@H]1C[C@H]2c3cc(NC(=O)Nc4ccc(C(F)(F)F)cc4)ccc3O[C@H]2[C@@H](CO)O1)NCc1ccc(Cl)cc1	-0.2	4.2	67.4	-0.9	x	x	x	x
COc1ccc(NC(=O)Nc2ccc3c(c2)[C@@H]2C[C@H](CC(=O)NCCc4ccccc4)O[C@@H](CO)[C@@H]2O3)cc1	-1.9	-16.7	176.1*	1.3	104.7*	u	7.1	10.6
CC(Sc1nc2ccccc2c(=O)[nH]1)C(=O)Nc1cccc(Cl)c1 (stereo not given)	x	x	x	-0.5	x	x	x	x
C[C@@H]1CN([C@H](C)CO)S(=O)(=O)c2ccc(C#CC(C)(C)O)cc2O[C@H]1CN(C)Cc1ccncc1	-1.2	-12.8	u	16.2	87.2	84.0	44.2*	71.5*
COCC#Cc1ccc(CC[C@H]2O[C@H]3CC[C@H](CO)O[C@H]3C[C@H]2n2cc(C3CC3)nn2)cc1	x	-72.8	x	x	x	x	x	x
COc1ccc(S(=O)(=O)N(C)C[C@@H]2OCCCC[C@@H](C)Oc3ccc(N(C)C)cc3C(=O)N([C@H](C)CO)C[C@H]2C)cc1	13.1	2.2	76.0	-1.5	x	x	x	x
COc1ccc(-c2ccc([C@@H]3[C@H](CO)N4CCCCN(C(=O)NC(C)C)C[C@@H]34)cc2)cc1	0.7	-17.0	109.4*	x	108.4*	67.0	9.6	45.2*
C[C@H]1CN([C@@H](C)CO)C(=O)c2c(c3ccccc3n2C)-c2ccccc2CO[C@@H]1CN(C)C(=O)c1cc(Cl)cc(Cl)c1	-1.3	u	x	x	x	x	x	x
Cc1cc(OCC(=O)Nc2ccccc2C(=O)NC2CCCCC2)cc(C)c1Cl	x	x	x	-0.1	x	x	x	x
